Measurements as given in ChEMBL document CHEMBL5390200, “Synthesis and evaluation of DAG-lactone derivatives with HIV-1 latency reversing activity” (Eur J Med Chem, 2023).

Assays:
[1] = test system: Human immunodeficiency virus 1; assay: HIV1-latency reversing activity in human ACH-2 cell line incubated for 48 hrs; assay type: functional, organism-based; conditions: Human immunodeficiency virus 1, ACH-2, 48 h
[2] = test system: Human immunodeficiency virus 1; assay: HIV1-latency reversing activity in human J-Lat 10.6 cells assessed as change in GFP expression incubated for 24 hrs by flow cytometric analysis; assay type: functional, organism-based; conditions: Human immunodeficiency virus 1, J-Lat 10.6, 24 h
In short: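 Cells seeded at 2 × 10^5 per well and exposed to a range of compound concentrations for 24 h; 10 nM PMA served as reference. GFP-positive cells counted by flow cytometry. Means ± SD from at least two independent experiments.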

[3] = Cytotoxicity against human Jurkat cells assessed as reduction in cell viability incubated for 24 hrs by Ghost dye 780 staining based flow cytometric analysis; assay type: toxicity
[4] = molecular target: Protein kinase C delta type (Homo sapiens, UniProt Q05655); assay: Binding affinity to PKCdelta C1B domain (231 to 281 residues) (unknown origin) by 6-methoxynaphthalene DAG lactone probe based fluorescence quenching assay
[5] = Stability of the compound assessed as porcine liver esterase-mediated hydrolysis measured after 1 to 24 hrs by HPLC analysis; assay type: ADME, Sus scrofa; conditions: pig, isolated protein; time 1-24 hrs
In short: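 Compounds taken from 100 mM DMSO stock to 1 mM final in 50 mM HEPES pH 7.2 with 0.01 U PLE, then held at 37 °C. Aliquots sampled at 1, 3, 6 and 24 h and quenched into equal volume MeCN/0.1% TFA. C18 reversed-phase HPLC with 0–95% MeCN gradient over 40 min, UV detection at 245 nm. Residual peak area normalized to 0 h.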

[6] = test system: Human immunodeficiency virus 1; assay: HIV1-latency reversing activity in human U1 cells incubated for 2 days; assay type: functional, organism-based; conditions: Human immunodeficiency virus 1, U1, 48 h

Sequence of Protein kinase C delta type (Q05655 whole entry, the tested form may be a part): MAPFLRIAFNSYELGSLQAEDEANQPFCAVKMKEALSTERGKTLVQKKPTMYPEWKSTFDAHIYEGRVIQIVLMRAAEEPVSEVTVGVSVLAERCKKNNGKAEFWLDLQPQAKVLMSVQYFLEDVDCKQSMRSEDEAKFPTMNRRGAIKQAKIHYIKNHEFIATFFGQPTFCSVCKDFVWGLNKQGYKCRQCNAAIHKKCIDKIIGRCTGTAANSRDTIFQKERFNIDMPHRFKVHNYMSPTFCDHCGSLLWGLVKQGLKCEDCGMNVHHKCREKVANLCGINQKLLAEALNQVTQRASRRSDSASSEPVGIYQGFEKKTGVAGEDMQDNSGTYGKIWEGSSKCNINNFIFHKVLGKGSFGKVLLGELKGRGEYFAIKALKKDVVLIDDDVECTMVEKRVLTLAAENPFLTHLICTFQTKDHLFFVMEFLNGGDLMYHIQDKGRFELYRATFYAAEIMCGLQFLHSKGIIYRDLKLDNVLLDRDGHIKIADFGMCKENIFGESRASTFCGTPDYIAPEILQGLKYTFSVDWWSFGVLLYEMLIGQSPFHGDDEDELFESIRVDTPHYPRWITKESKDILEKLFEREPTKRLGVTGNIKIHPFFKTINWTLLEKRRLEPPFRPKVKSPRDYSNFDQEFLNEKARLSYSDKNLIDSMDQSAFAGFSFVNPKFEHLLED

Structure (SMILES) | EC50 [2] | CC50 at 24 h [3] | further results
CCCCCCCCCCc1ccc2c(c1)N(C)[C@@H](C(C)C)C(=O)N[C@H](CO)C2 | – | – | EC50 [1]: 25 nM
CCCCCCCCCC(=O)OCC1(CO)CC(=C(C)C)C(=O)O1 (centres undefined) | > 10000 nM | > 10000 nM | IC50 ([4]; read-out: IC50): 2200 nM; Stability [5]: Unstable
CC(C)=C1CC(CO)(COC(=O)C2CCC(C)CC2)OC1=O (centres undefined) | > 10000 nM | – | –
CCCCCCC(CCCCCC)C(=O)OCC1(CO)CC(=C(C)C)C(=O)O1 (centres undefined) | 220 nM | > 10000 nM | IC50 ([4]; read-out: IC50): 690 nM; Stability [5]: Stable
CC(C)=C1CC(CO)(COC(=O)C(C)(C)C)OC1=O (centres undefined) | > 10000 nM | > 10000 nM | IC50 ([4]; read-out: IC50): > 10000 nM; Stability [5]: Stable
CCCCCCCC(CCCCCCC)C(=O)OCC1(CO)CC(=C(C)C)C(=O)O1 (centres undefined) | 380 nM | > 10000 nM | –
CC(C)=C1CC(CO)(COC(=O)C(C)C)OC1=O (centres undefined) | > 10000 nM | – | –
CCCCCC(CCCCC)C(=O)OCC1(CO)CC(=C(C)C)C(=O)O1 (centres undefined) | 430 nM | > 10000 nM | –
C=C(C)[C@]12C[C@@H](COC(=O)c3ccccc3)[C@@]34O[C@@]5(O[C@@H]1[C@@H]3[C@@H]1O[C@]1(CO)[C@@H](O)[C@@]1(O)[C@H]4[C@H]([C@H](C)[C@@H]1OC(=O)c1ccccc1)[C@H](C)CCCCCC[C@H]5O)O2 | – | – | EC50 [6]: 0.018 nM
CC(C)=C1CC(CO)(COC(=O)c2ccc3ccccc3c2)OC1=O (centres undefined) | > 10000 nM | – | –
CC(C)=C1CC(CO)(COC(=O)C2CCCCC2)OC1=O (centres undefined) | > 10000 nM | – | –
CCCC(CCC)C(=O)OCC1(CO)CC(=C(C)C)C(=O)O1 (centres undefined) | 2000 nM | > 10000 nM | Stability [5]: Stable
CCCCC(=O)OCC1(CO)CC(=C(C)C)C(=O)O1 (centres undefined) | > 10000 nM | – | –
CCC(CC)C(=O)OCC1(CO)CC(=C(C)C)C(=O)O1 (centres undefined) | > 10000 nM | – | –
CCCCC(CCCC)C(=O)OCC1(CO)CC(=C(C)C)C(=O)O1 (centres undefined) | 820 nM | > 10000 nM | –
CC(=O)OCC1(CO)CC(=C(C)C)C(=O)O1 (centres undefined) | > 10000 nM | > 10000 nM | IC50 [4]: Not Active
CC(C)=C1CC(CO)(COC(=O)c2ccccc2)OC1=O (centres undefined) | > 10000 nM | – | –
CCCCCCCCC(CCCCCCCC)C(=O)OCC1(CO)CC(=C(C)C)C(=O)O1 (centres undefined) | 340 nM | > 10000 nM | –
CCCCCCCCCC(CCCCCCCCC)C(=O)OCC1(CO)CC(=C(C)C)C(=O)O1 (centres undefined) | 310 nM | > 10000 nM | IC50 ([4]; read-out: IC50): 560 nM
CC(=O)O[C@@]12C[C@@H](C)[C@@]3(O)[C@@H](C=C(CO)C[C@]4(O)C(=O)C(C)=C[C@@H]34)[C@@H]1C2(C)C [PROSTRATIN] | – | > 10000 nM | –
